Assay outcomes as filed in PubChem.
In the library only some 2.9% were active in any assay of this set; here they are far more common.
SENP8 block-1: SENP8 protease inhibitors, primary screen, biochemical, luminescence; purified SENP8, Z-RLRGG-aminoluciferin cleavage; inhibition, % at 10 µM; hit rate 1.2% among 330,000; in the data active = inhibition above about 50%
Target sequence (Q96LD8 whole entry, looked up): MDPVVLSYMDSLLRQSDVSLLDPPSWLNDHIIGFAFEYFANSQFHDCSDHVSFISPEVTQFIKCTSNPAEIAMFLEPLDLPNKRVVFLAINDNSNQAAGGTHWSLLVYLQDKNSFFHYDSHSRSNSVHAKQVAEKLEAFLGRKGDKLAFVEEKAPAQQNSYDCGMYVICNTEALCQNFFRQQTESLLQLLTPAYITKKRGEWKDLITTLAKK
SENP7 inh: SENP7 protease inhibitors, primary screen, biochemical, luminescence, uHTS; Sentrin-specific protease 7 (Homo sapiens), Q9BQF6; recombinant SENP7, Z-RLRGG-aminoluciferin luminescence, 40 min; inhibition, % at 5 µM; hit rate 1.5% among 330,000;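 active = inhibition above about 50% at the single test dose, limit read from the data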;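 also: plate controls were DMSO with enzyme for no effect and no enzyme buffer wells for full effect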
SENP8 block-2: human SENP8 protease inhibitors, primary screen, biochemical, fluorescence, Nedd8 protein substrate, uHTS. recombinant SENP8. inhibition, % at 20 µM. hit rate 0.64% among 360,000. AID 602440, 2012; in the data active = inhibition mostly above about 40%, no sharp cut-off; inactive = mostly below about 27%
SENP6 block: SENP6 protease inhibitors, primary screen, biochemical, luminescence, uHTS | hit rate 1.8% among 330,000 | Sentrin-specific protease 6 (Homo sapiens), Q9GZR1 | inhibition, % at 10 µM | Recombinant SENP6 catalytic domain, aminoluciferin luminescence;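 active = inhibition above about 50% at the single tested dose, limit read from the data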;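 also: plate controls were DMSO wells with enzyme for no effect and DMSO wells lacking enzyme for full effect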
HSP90 refold inh: HSP90 inhibitors, primary screen, cell lysate, luminescence. inhibition, % at 5.6 µM. Rabbit reticulocyte lysate, luciferase refolding luminescence, 3 h. Heat shock protein HSP 90 (rabbit reticulocyte lysate; luciferase refolding). hit rate 0.91% among 290,000;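 active = inhibition above the screen-wide mean plus 3 SD, computed separately per campaign, cut at about 16% in these data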;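 also: 0% = DMSO wells and 100% = 60 µM geldanamycin wells; inhibitors lower the luminescence because luciferase stays unfolded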
SENP1 inh: human SENP1 catalytic domain inhibitors, primary screen, biochemical, FRET, uHTS; Sentrin-specific protease 1 (Homo sapiens), Q9P0U3; recombinant SENP1 catalytic domain, CyPet-SUMO1-YPet FRET cleavage; inhibition, % at 10 µM; hit rate 0.21% among 360,000;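 active = inhibition at least 30% at 10 µM, raw YFP signal under a set limit, fluorescence ratio 0.5 to 1.5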;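 also: 0% = enzyme with DMSO and 100% = no enzyme wells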
Target sequence (Q9P0U3 419-644 limits assumed): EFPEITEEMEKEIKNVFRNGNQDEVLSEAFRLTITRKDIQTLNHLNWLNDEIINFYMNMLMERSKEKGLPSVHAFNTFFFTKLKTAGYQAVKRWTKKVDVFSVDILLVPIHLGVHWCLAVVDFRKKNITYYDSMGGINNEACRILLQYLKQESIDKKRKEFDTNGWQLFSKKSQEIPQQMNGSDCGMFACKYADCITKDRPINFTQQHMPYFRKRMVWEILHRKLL
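system = hSENP1 catalytic domain, recombinant | reagent = SFCypet-SUMO1-SFYpet substrate at 25 nM | doses = one dose per compound, 10 µM, 0.5% DMSO | incubation = enzyme reaction for 50 min at room temperature, dark | measured by = FRET, CFP and YFP emission | controls = no-enzyme low, enzyme-DMSO high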
SENP8 conf: SENP8 protease inhibitors, retest, confirmation, biochemical, luminescence, single concentration | shares compounds with SENP7 inh | Recombinant SENP8, Z-RLRGG-aminoluciferin luminescence, 60 min | inhibition, % at 12.5 µM | hit rate 40% among 6,200 | AID 488912, 2010;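 active = mean inhibition across replicates above about 50%, limit read from the data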
SENP6 confirm: SENP6 protease inhibitors, confirmation, biochemical, luminescence, single concentration. shares compounds with SENP7 inh. recombinant SENP6, Z-RLRGG-aminoluciferin luminescence. inhibition, % at 12.5 µM. hit rate 58% among 6,200. AID 488915, 2010
SENP7 confirm: SENP7 protease inhibitors, retest, confirmation, biochemical, luminescence, single concentration; shares compounds with SENP7 inh; recombinant SENP7, Z-RLRGG-aminoluciferin luminescence, 40 min; inhibition, % at 12.5 µM; hit rate 69% among 6,200
Casp3 select: caspase-3 protease inhibitors, confirmation, selectivity assay for SENP inhibitor project, biochemical, single concentration; shares compounds with SENP7 inh; inhibition, % at 12.5 µM; hit rate 60% among 6,200; purified caspase-3, Z-DEVD-aminoluciferin luminescence, 60 min;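 active = mean inhibition above about 50%, limit read from the data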;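 also: plate controls were enzyme with DMSO for no effect and wells without caspase-3 for full effect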
Target sequence (P42574 28-227 limits assumed): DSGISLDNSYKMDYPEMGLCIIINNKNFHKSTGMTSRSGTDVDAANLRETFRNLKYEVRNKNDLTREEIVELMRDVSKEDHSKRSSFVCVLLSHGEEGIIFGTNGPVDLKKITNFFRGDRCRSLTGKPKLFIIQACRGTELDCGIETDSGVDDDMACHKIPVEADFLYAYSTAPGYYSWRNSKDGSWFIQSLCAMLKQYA
SENP luc ctr: counter-screen for SENP inhibitors: luminescence interference | Pre-incubated SENP8/Z-RLRGG-aminoluciferin, luciferase luminescence interference | shares compounds with SENP7 inh | inhibition, % at 12.5 µM | hit rate 39% among 6,200;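 active = mean inhibition above about 50% when retested at one dose, limit read from the data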;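 also: plate controls were DMSO wells with completed reaction for no effect and substrate without enzyme for full effect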
* = called active by the depositor; i = inactive; / = not tested or not shown.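 The calls were made as follows, unless noted: active = mean inhibition above about 50% in the one-dose retest (limit read from the data); inactive = the rest.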

SMILES | SENP8 block-1 | SENP7 inh | SENP8 block-2 | SENP6 block | HSP90 refold inh | SENP1 inh | SENP8 conf | SENP6 confirm | SENP7 confirm | Casp3 select | SENP luc ctr
CCOC(=O)C1=NN(C(=O)c2ccc(OC)cc2)C(O)(c2ccc(Cl)cc2)C1 (stereo not drawn) | -3 | -9 | 13 | -5 | 2 | 20 | / | / | / | / | /
Cc1ccc(C=Nc2ccccc2C#N)s1 | 67* | 22 | -43 | 83* | 9 | 1 | 48 | 67* | 87* | 72* | 62*
CC(C)(C)OC(=O)C[C@@H]1C/C=C\C[C@@H](CC(=O)N[C@H](CO)Cc2ccccc2)C(=O)N2CCC[C@H]2COC1=O | 1 | 0 | 11 | -5 | / | 1 | / | / | / | / | /
O=C(c1cc(-c2cccc(O)c2)on1)N1CCCCC1 | 61* | 68* | 4 | -8 | 12 | 2 | 7 | 67* | 91* | 78* | 73*
COCC(C)NC(=O)c1nn(Cc2ccccc2)c(=O)c2ccccc12 (stereo not drawn) | 0 | 5 | 8 | 61* | -4 | -1 | -6 | -6 | 2 | 11 | 6
Cc1nc2cc(C)c(C)cc2s1 | -12 | 2 | -1 | -23 | 3 | 1 | / | / | / | / | /
CCCCOC(=O)CCN1C(=O)/C(=C2\SC(=S)N(CCC(=O)OCCCC)C2=O)SC1=S | -10 | -10 | 11 | 8 | -3 | 0 | / | / | / | / | /
COc1ccc(NC(=O)c2ccc(-c3ccc(C)c4ccccc34)o2)cc1 | 5 | -10 | -74 | -1 | 2 | 1 | / | / | / | / | /
Cc1nnc(NC(=O)Nc2cccc(Cl)c2)s1 | 26 | 47 | 9 | 57* | -3 | 0 | 31 | 52* | 62* | 56* | 15
CC(C(=O)N1CCCC1)N(C)CC(=O)Nc1cccc(F)c1 (stereo not drawn) | -2 | -1 | 3 | 8 | / | 1 | / | / | / | / | /
CC(=O)Nc1ccc(S(=O)(=O)Nc2nccc(C)n2)cc1 | -1 | -10 | 5 | -1 | 4 | -2 | / | / | / | / | /
COc1ccc(C(=O)/C=C/c2ccccc2)c(OC)c1 | 42 | 38 | 33 | 47 | 1 | 9 | / | / | / | / | /
COCCn1c(SCC(=O)N2CCCC2=O)nnc1-c1ccncc1 | / | / | 17 | / | / | 1 | / | / | / | / | /
OC(COc1cccc2ccccc12)CN1CCOCC1 (stereo not drawn) | / | / | 9 | / | / | -1 | / | / | / | / | /
CCCc1cc(C(=O)Nc2cccc([N+](=O)[O-])c2)cs1 | 59* | 72* | 8 | 87* | 1 | 0 | 9 | 73* | 92* | 45 | 56*
CCC(=NCc1ccco1)c1c(C(F)(F)F)[nH]n(-c2nc3ccccc3s2)c1=O | 88* | 96* | 3 | 96* | 2 | -1 | 73* | 70* | 90* | 90* | 81*
Cc1ccc(CNc2nc(C)c(C(=O)N(C)C)s2)cc1 | -4 | -4 | 3 | 0 | -3 | 2 | / | / | / | / | /
CC(=O)Nc1ccc(NC(=O)CSc2nnc(NC(=O)c3cccc(F)c3)s2)cc1 | 68* | 52* | -73 | 77* | 0 | 2 | 62* | 70* | 91* | 82* | 19
COc1ccc2c(c1OC)C(=O)N1c3ccccc3COC21 (stereo not drawn) | -2 | 8 | 24 | 17 | 3 | -1 | / | / | / | / | /
OCc1ccc2c(c1)c(-c1ccc3c(c1)OCCO3)c(-c1ccccc1)n2-c1ccccc1 | 0 | 7 | i | -2 | / | -9 | / | / | / | / | /
C=CC[C@@H](CC(=O)N[C@H](CO)Cc1ccccc1)C(=O)N[C@H](COC(=O)[C@@H](CC=C)Cc1ccc(F)cc1)Cc1ccccc1 | -4 | 4 | 8 | 4 | / | 2 | / | / | / | / | /
CCOC(=O)c1cc(CC)sc1/N=C/C1=C(O)CC(C)(C)CC1=O | -15 | -3 | -47 | -20 | -5 | -56 | / | / | / | / | /
Nc1ccc(-c2nc3ccc(N)cc3o2)cc1 | 47 | 61* | -423 | 68* | 15 | -17 | 38 | 45 | 82* | 79* | 62*
Nc1c(C(=O)NCc2ccccc2)c2nc3ccccc3nc2n1-c1ccc2c(c1)OCO2 | 30 | -3 | -261 | 68* | 0 | -53 | 11 | 12 | -3 | 3 | 0
Cc1cc(C(=O)Nc2ccc3ccccc3c2)oc1C | 61* | 54* | -56 | 68* | 7 | -5 | 2 | 66* | 89* | 50* | 53*
SMILES | SENP8 block-1 | SENP7 inh | SENP8 block-2 | SENP6 block | HSP90 refold inh | SENP1 inh | SENP8 conf | SENP6 confirm | SENP7 confirm | Casp3 select | SENP luc ctr
Nc1cccc(-c2nc3ccccc3s2)c1 | 93* | 100* | i | 100* | -3 | -19 | 96* | 98* | 103* | 96* | 97*
CC(C)(C)C(=O)OCc1nc(-c2ccc(F)cc2)cs1 | 24 | 45 | 16 | 52* | -6 | 2 | -4 | 27 | 71* | 25 | 6
Cc1ccc(NC(=O)c2ccc([N+](=O)[O-])o2)cc1C | 61* | 87* | 16 | 76* | 2 | 1 | 81* | 80* | 94* | 79* | 80*
N#CC1=C(N)N2C(=C(C#N)C1c1ccccc1)Sc1ccccc12 (stereo not drawn) | -2 | 11 | / | -14 | 1 | / | / | / | / | / | /
O=C(Nc1nc(-c2ccc([N+](=O)[O-])cc2)cs1)c1c(F)cccc1F | 2 | 5 | 7 | -11 | 5 | 4 | / | / | / | / | /
CCOCCn1cnc2sc(C(=O)Nc3nc(C)c(C(=O)OCC)s3)c(C)c2c1=O | 79* | 83* | / | 53* | -1 | / | 10 | 5 | 10 | 3 | 4
Clc1ccsc1-c1csc(-c2cccnc2)n1 | 32 | 45 | -94 | 69* | -1 | 1 | 26 | 43 | 82* | 14 | 12
CCn1c(O)c(N=Nc2ccc3ccccc3n2)c2ccccc21 | 94* | 97* | 39 | 95* | 1 | 12 | 18 | 23 | 98* | 30 | 6
